Test results taken from PubChem BioAssay.
Results filed as inconclusive are left out. Activity calls are given as the source filed them.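 The calls were made as follows, unless noted: active = inhibition over a set limit, the all-compound mean plus 3 SD, in both replicate runs; inconclusive = over that limit in just one replicate run; inactive = at or under that limit in both runs.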

Columns and labels:
[1] = S. cerevisiae growth inhibition in permissive medium (OD615), pilot counter-assay for S. cerevisiae lifespan shortening project, permissive growth control (AID 705;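 active = growth inhibition above 25% in both replicates, a cutoff set 3 SD above the mean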); settings: OD615, 24 h, at 10 µM, active compounds read high
How it was run: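 assay system = Saccharomyces cerevisiae strain carrying genetically modified DeaD replicative-lifespan system | technique = absorbance (optical density) at 615 nm | buffer or medium = permissive raffinose/galactose medium | timing = cells pre-grown 4 h, then 24 h compound exposure, 30 °C humidified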

[2] = S. cerevisiae growth inhibition in restrictive medium, OD615, pilot screen, restrictive growth control, yeast lifespan reduction project (AID 706;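 active = growth inhibition above a set limit, 3 SD over mean compound inhibition, in both replicates, cut at about 43% in these data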;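 also: modified DeaD lifespan yeast strain shifted to restrictive glucose medium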); settings: OD615, 48 h, at 10 µM, active compounds read high
How it was run: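 System: modified S. cerevisiae. Buffer or medium: CSMM-D glucose medium. Incubation: 4 h pre-growth plus 48 h compound exposure, 30 °C. Detection: absorbance (optical density) measured at 615 nm.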

[3] = doxorubicin toxicity protection in MRP-1 cells – H69AR cells, CellTiter-Glo, duplicate, MRP-1 activator project, pilot screen (AID 807;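 active = viability increase at or above a cutoff of the median across tested compounds plus 3 SD, cut at about 8.5% in these data, passing the limit was not always enough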;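 also: compound pretreatment 18-22 h then 72 h combined with doxorubicin; 0% = doxorubicin alone and 100% = vehicle without doxorubicin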); settings: H69AR viability with doxorubicin, CellTiter-Glo luminescence; at 10 µM; active compounds read high
[4] = viability of HCT116 without oncogenic beta-catenin – human colon tumor cells, pilot screen (AID 823;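 active = cell viability at or below a set limit in both duplicate runs, the limit being the all-compound median minus 4 SD, cut at about 23% in these data, passing the limit was not always enough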;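 also: 0% = wells killed by 20 µM Hyamine and 100% = untreated DMSO cell wells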); settings: HCT116 beta-catenin knockout viability, CellTiter-Glo, 60 h; at 10 µM; active compounds read low
[5] = viability of PTEN-null HCT116 cells – cell-based, HCT116 clonal line, CellTiter-Glo, pilot screen (AID 824;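 active = viability at or below 27.92% in each of two runs, the all-compound median minus 4 SD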;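 also: 0% = 20 µM Hyamine control and 100% = vehicle cell control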); settings: HCT116 PTEN-deleted viability, 60 h, at 10 µM, active compounds read low
[6] = RAM pathway blockade in budding yeast – dse1pr::URA3 reporter, 5-FOA selection, pilot screen (AID 869);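 also: 0% = DMSO wells with no growth and 100% = 10 µM 1-NA-PP1 with full growth; RAM network block rescues cells from 5-FOA so hits raise OD615 growth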; settings: S. cerevisiae dse1pr::URA3 5-FOA growth, OD615, 2 d; at 10 µM; active compounds read high; strain carries analog-sensitive mutant Cbk1 kinase
[7] = RAM signaling pathway blockade in yeast – S. cerevisiae, Pdr1DBD-CYC8 efflux-inhibited sensitized strain, primary screen (AID 1298;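 active = RAM network inhibition above 8.4% in each of two replicates, 3 SD over the compound average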;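 also: 0% = DMSO untreated cells without growth and 100% = 10 µM 1-NA-PP1 full growth; higher means more yeast growth rescued from 5-FOA killing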); settings: S. cerevisiae cbk1-as DSE1-URA3 strain, 5-FOA growth OD615, 2 d; at 50 µM; active compounds read high

C1CCC(Nc2nnnn2C2CCCCC2)CC1
inactive: growth inhibition [1] -16.8% | growth inhibition [2] -16.1% | viability increase [3] -2.17% | viability [4] 90.4% | viability [5] 92.5% | inhibition [6] 1.41% | RAM network inhibition [7] 3.33%

CCOc1ccc(C2CC(=O)NC(SCC(=O)OC)=C2C#N)cc1 (stereo not drawn)
inactive: growth inhibition [1] 3.64% | growth inhibition [2] 6.22% | viability increase [3] 2.65% | viability [4] 102% | viability [5] 105% | inhibition [6] 1.87% | RAM network inhibition [7] 1.2%

COc1cccc(C2N(c3ccc(Cl)cc3)C(=O)C3CCCN32)c1 (stereo not drawn)
inactive: growth inhibition [1] -5.56% | growth inhibition [2] 1.89% | viability increase [3] 0.15% | viability [4] 97.5% | viability [5] 94.5% | inhibition [6] 1.04% | RAM network inhibition [7] 0%

CCn1c(SCC(=O)NCCOc2ccccc2)nc2ccccc2c1=O
inactive: growth inhibition [1] -0.73% | growth inhibition [2] -21.3% | viability increase [3] -1.87% | viability [4] 93.8% | viability [5] 92.6% | inhibition [6] 1.08% | RAM network inhibition [7] 4.35%

CC(Oc1ccc(Cl)cc1Cl)C(=O)Nc1ccncc1 (stereo not drawn)
inactive: growth inhibition [1] -13.3% | growth inhibition [2] -9.66% | viability increase [3] -6.03% | viability [4] 54.9% | viability [5] 54.2% | inhibition [6] 1.19% | RAM network inhibition [7] 2.04%

COc1ccc(C2(C(F)(F)F)NC(=O)N(C)C(=O)N2C)cc1 (stereo not drawn)
inactive: growth inhibition [1] -14.7% | growth inhibition [2] -19.5% | viability increase [3] -0.46% | viability [4] 99% | viability [5] 101% | inhibition [6] 1.11% | RAM network inhibition [7] 2.74%

CC1=CC(C)(C)N(C(=O)CSc2nccn2C)c2cc(C)ccc21
inactive: growth inhibition [1] -12.3% | growth inhibition [2] -6.42% | viability increase [3] -3.04% | viability [4] 84.6% | viability [5] 84% | inhibition [6] 1.09% | RAM network inhibition [7] 0.77%

CCCCn1c(CCCNC(=O)CC)nc2ccccc21
inactive: growth inhibition [1] 0.535% | growth inhibition [2] -5.98% | viability increase [3] -4.51% | viability [4] 94.2% | viability [5] 85.8% | inhibition [6] 1.65% | RAM network inhibition [7] 4.06%

CC(=O)N1c2ccccc2N(Cc2ccc(C)cc2C)C(=O)C1(C)C
active: viability [4] 16% | viability [5] 20.7%
inactive: growth inhibition [1] -6.6% | growth inhibition [2] 5.81% | viability increase [3] -6.55% | inhibition [6] 1.14% | RAM network inhibition [7] 9.4%

Oc1ccccc1-c1nnc(COc2ccccc2)o1
inactive: growth inhibition [1] -1.18% | growth inhibition [2] 14.6% | viability increase [3] -1.43% | viability [4] 72.2% | viability [5] 75.5% | inhibition [6] 1.24% | RAM network inhibition [7] 5.2%

Cc1cc(C)n(C(CC(=O)N2CCc3ccccc3C2)C(=O)O)n1 (stereo not drawn)
inactive: growth inhibition [1] -3.07% | growth inhibition [2] -0.04% | viability increase [3] 0.01% | viability [4] 102% | viability [5] 95.5% | inhibition [6] 0% | RAM network inhibition [7] 5.81%

O=C1C2C(c3ccccc3)C=CC(c3ccccc3)C2C(=O)N1CCO (stereo not drawn)
inactive: growth inhibition [1] -10.9% | growth inhibition [2] -8.43% | viability increase [3] -3.35% | viability [4] 94.7% | viability [5] 95.3% | inhibition [6] 0.33% | RAM network inhibition [7] 4.03%

O=C(CCS(=O)(=O)c1cccs1)N1CCCC1
inactive: growth inhibition [1] -1.4% | growth inhibition [2] -7.61% | viability increase [3] -1.26% | viability [4] 94% | viability [5] 96.2% | inhibition [6] 2.58% | RAM network inhibition [7] 1.19%

COc1ccc(C2CC(c3cccc(C)c3)n3nc(N)nc3N2)cc1 (stereo not drawn)
inactive: growth inhibition [1] 6.39% | growth inhibition [2] 9.63% | viability increase [3] -1.84% | viability [4] 105% | viability [5] 92.8% | inhibition [6] 3.25% | RAM network inhibition [7] 1.68%

Cc1c(NC(=O)OCc2ccccc2)c(=O)n(-c2ccccc2)n1C
inactive: growth inhibition [1] -7.33% | growth inhibition [2] -0.325% | viability increase [3] 0.05% | viability [4] 109% | viability [5] 91.1% | inhibition [6] 1.35% | RAM network inhibition [7] 7.69%

COc1ccc2c(c1)CC(C1(O)C(=O)N(C)c3ccccc31)C2=O (stereo not drawn)
inactive: growth inhibition [1] 2.02% | growth inhibition [2] -8.81% | viability increase [3] -3.79% | viability [4] 94% | viability [5] 93.3% | inhibition [6] 0.845% | RAM network inhibition [7] 2.96%

c1ccc(CSc2nnc(-c3ccco3)n2Cc2ccco2)cc1
inactive: growth inhibition [1] -5.04% | growth inhibition [2] 0.405% | viability increase [3] -3.83% | viability [4] 88.6% | viability [5] 87.4% | inhibition [6] 1.85% | RAM network inhibition [7] 3.53%

NC(=O)c1ccc(N2CCCCC2)c(N2C(=O)CCC2=O)c1
inactive: growth inhibition [1] -4.77% | growth inhibition [2] -17.9% | viability increase [3] -0.03% | viability [4] 102% | viability [5] 94.6% | inhibition [6] 2.69% | RAM network inhibition [7] 2.67%

CC(=O)Nc1nonc1-c1nc2ccccc2n1Cc1nnc(C)o1
inactive: growth inhibition [1] 3.66% | growth inhibition [2] 2.84% | viability increase [3] -3.32% | viability [4] 99.7% | viability [5] 97.1% | inhibition [6] 2.09% | RAM network inhibition [7] 1.99%

CC(C)N(Cc1nc(-c2ccccc2)no1)C(=O)COc1ccccc1
inactive: growth inhibition [1] -12% | growth inhibition [2] -11.7% | viability increase [3] -3.65% | viability [4] 88.2% | viability [5] 89.7% | inhibition [6] 1.03% | RAM network inhibition [7] 3.19%

C=CCc1c(C)nc(SCc2nc3ccccc3c(=O)[nH]2)[nH]c1=O
inactive: growth inhibition [1] 3.73% | growth inhibition [2] 15.9% | viability increase [3] 0.9% | viability [4] 94.2% | viability [5] 96.7% | inhibition [6] 0.91% | RAM network inhibition [7] 1.65%

CCn1c(=O)cc(N2CCC3(CC2)OCCO3)[nH]c1=O
inactive: growth inhibition [1] -15.1% | growth inhibition [2] -8.98% | viability increase [3] 0.57% | viability [4] 96.8% | viability [5] 93.2% | inhibition [6] 1.01% | RAM network inhibition [7] 1.74%

CCOCCCNC(=O)C(NC(=O)c1cnccn1)c1ccc(OC)cc1 (stereo not drawn)
inactive: growth inhibition [1] -8.29% | growth inhibition [2] -6.63% | viability increase [3] 1.76% | viability [4] 102% | viability [5] 95.7% | inhibition [6] 1.81% | RAM network inhibition [7] 2.15%

COc1cccc(CN2C(=O)CCC2(C)C(=O)NC2CCCCC2)c1 (stereo not drawn)
inactive: growth inhibition [1] -6.64% | growth inhibition [2] 1.03% | viability increase [3] 0.54% | viability [4] 107% | viability [5] 100% | inhibition [6] -0.375% | RAM network inhibition [7] 0.22%
